According to publication PMC8162940 (Nature chemical biology, 2021):

Key:
Ikaros = Ikaros (Mus musculus, UniProt Q03267+Q8C7D2, I391V); test: Ikaros levels in murine splenocytes, flow cytometry; format: cell-based; conditions: Crbn^I391V/I391V but not wildtype cells, 1 μM, 16h
IL-2 = IL-2 secretion from stimulated Jurkat cells; format: cell-based, human; conditions: Jurkat cells pre-treated with 1 μM for 18h, then stimulated 24h
Summary of the method: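 Jurkat cells were pre-incubated 18 h with 1 μM test compound, then activated with ImmunoCult CD3/CD28 activator for 24 h, and supernatant IL-2 was measured by AlphaLISA. Mean ± SD of 3 (unstimulated) or 4 (stimulated) biological samples, representative of 2 experiments. Two-way ANOVA with Bonferroni correction.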

Chain of Ikaros (Q03267 whole entry): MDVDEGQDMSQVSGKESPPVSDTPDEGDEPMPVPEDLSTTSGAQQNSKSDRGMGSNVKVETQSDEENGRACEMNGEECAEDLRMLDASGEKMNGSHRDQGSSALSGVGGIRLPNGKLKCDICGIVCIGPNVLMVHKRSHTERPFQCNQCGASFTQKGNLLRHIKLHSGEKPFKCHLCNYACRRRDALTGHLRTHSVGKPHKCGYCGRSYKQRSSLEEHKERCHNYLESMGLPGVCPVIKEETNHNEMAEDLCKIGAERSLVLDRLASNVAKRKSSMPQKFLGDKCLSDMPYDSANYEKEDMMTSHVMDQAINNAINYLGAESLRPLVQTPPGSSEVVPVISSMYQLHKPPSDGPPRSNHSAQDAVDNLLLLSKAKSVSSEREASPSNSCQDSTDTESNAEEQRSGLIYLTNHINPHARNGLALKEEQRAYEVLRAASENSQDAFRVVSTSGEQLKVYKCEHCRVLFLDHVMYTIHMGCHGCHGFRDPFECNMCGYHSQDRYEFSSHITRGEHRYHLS
Chain of Ikaros (Q8C7D2 whole entry I391V): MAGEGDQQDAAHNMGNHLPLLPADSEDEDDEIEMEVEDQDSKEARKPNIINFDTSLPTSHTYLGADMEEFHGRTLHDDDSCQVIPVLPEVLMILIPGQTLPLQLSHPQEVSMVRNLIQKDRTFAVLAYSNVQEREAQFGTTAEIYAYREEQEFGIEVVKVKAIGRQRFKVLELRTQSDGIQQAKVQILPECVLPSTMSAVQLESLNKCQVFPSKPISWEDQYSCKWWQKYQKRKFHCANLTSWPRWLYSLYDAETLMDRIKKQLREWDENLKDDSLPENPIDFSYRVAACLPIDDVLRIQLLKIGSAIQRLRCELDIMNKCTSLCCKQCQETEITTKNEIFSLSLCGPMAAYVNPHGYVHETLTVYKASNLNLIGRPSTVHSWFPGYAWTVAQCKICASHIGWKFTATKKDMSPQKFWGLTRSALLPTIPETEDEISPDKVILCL
Chain of Ikaros (Q3U1J4 whole entry partner): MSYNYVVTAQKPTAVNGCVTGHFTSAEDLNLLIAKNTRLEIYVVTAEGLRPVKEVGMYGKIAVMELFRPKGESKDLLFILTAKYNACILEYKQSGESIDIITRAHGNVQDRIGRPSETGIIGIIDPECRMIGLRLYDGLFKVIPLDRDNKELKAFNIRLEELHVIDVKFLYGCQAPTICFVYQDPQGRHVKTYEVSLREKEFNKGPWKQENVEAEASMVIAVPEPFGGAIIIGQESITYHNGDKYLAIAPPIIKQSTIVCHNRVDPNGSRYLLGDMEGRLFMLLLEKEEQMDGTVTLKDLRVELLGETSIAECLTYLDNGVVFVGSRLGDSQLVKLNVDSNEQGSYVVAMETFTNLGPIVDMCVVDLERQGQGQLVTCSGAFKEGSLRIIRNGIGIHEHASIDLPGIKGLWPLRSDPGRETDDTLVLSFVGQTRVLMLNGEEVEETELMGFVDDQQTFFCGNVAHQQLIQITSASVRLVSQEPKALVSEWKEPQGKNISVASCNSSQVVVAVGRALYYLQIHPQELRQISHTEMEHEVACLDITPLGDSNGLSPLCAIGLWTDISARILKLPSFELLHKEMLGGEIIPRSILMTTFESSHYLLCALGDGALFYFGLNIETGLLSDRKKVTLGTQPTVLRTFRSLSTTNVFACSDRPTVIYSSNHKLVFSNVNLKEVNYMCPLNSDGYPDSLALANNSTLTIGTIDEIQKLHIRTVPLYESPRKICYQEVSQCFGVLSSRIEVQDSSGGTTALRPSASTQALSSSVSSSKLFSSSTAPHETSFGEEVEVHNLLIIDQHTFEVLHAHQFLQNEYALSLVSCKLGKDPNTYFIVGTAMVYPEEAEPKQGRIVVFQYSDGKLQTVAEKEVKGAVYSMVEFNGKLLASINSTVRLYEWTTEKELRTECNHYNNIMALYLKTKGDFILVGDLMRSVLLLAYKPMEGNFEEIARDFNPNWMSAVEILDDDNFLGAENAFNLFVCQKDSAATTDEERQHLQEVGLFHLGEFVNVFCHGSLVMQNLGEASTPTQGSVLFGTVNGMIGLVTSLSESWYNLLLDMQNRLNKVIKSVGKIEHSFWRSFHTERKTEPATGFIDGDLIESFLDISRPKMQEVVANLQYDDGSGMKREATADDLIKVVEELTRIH

- Ikaros degradation in splenocytes (Ikaros): induced selective degradation of Ikaros
SMILES: Nc1cccc2c1CN(C1CCC(=O)NC1=O)C2=O (centres unmarked) [lenalidomide]
- IL-2 secretion (IL-2): enhanced IL-2 secretion
